Measurements reported in ChEMBL document CHEMBL3797084, “Design and evaluation of novel oxadiazole derivatives as potential prostate cancer agents” (Bioorg Med Chem Lett, 2016).

Tests used:
[1] = test system: LNCaP; assay: Cytotoxicity against human LNCAP cells assessed as growth inhibition after 24 hrs by sulforhodamine B assay; assay type: functional, cell-based
Summary of the method: (§1)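 LNCaP and PC-3 were kept as monolayers in RPMI with 10% heat-inactivated FBS and penicillin/streptomycin at 37 °C in 5% CO2. Cells were seeded, left overnight, then treated at various concentrations in triplicate wells for 24 h. They were fixed with 10% TCA for 1 h at 4 °C and stained 10 min with 0.4% SRB in 1% acetic acid. Bound dye was solubilized in Tris-HCl and read at 564 nm. IC50 came from a Boltzmann sigmoidal nonlinear fit, as the mean of at least three experiments.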

[2] = Cytotoxicity against human PC3 cells assessed as growth inhibition after 24 hrs by sulforhodamine B assay; assay type: functional, cell-based; conditions: PC-3, 24 h; summary of the method: as §1
[3] = Cell cycle arrest in human PC3 cells assessed as accumulation at sub G0/G1 phase at 0.2 uM after 48 hrs by propidium iodide staining-based flow cytometry (reference value: 1.6%); assay type: functional; conditions: PC-3
[4] = Cell cycle arrest in human PC3 cells assessed as accumulation at G0/G1 phase at 0.2 uM after 48 hrs by propidium iodide staining-based flow cytometry (reference value: 58%); assay type: functional; conditions: PC-3
[5] = Cell cycle arrest in human PC3 cells assessed as accumulation at S phase at 0.2 uM after 48 hrs by propidium iodide staining-based flow cytometry (reference value: 6.9%); assay type: functional; conditions: PC-3
[6] = Cell cycle arrest in human PC3 cells assessed as accumulation at G2/M phase at 0.2 uM after 48 hrs by propidium iodide staining-based flow cytometry (reference value: 25.1%); assay type: functional; conditions: PC-3
[7] = test system: PC-3; assay: Induction of apoptosis in human PC3 cells assessed as early apoptotic cells at 0.2 uM after 48 hrs by propidium iodide staining-based flow cytometry (reference value: 4.4%); assay type: functional
[8] = test system: PC-3; assay: Induction of apoptosis in human PC3 cells assessed as late apoptotic cells at 0.2 uM after 48 hrs by propidium iodide staining-based flow cytometry (reference value: 4.2%); assay type: functional
[9] = test system: PC-3; assay: Induction of apoptosis in human PC3 cells assessed as necrotic cells at 0.2 uM after 48 hrs by propidium iodide staining-based flow cytometry (reference value: 0.4%); assay type: functional
[10] = test system: PC-3; assay: Induction of apoptosis in human PC3 cells assessed as viable cells at 0.2 uM after 48 hrs by propidium iodide staining-based flow cytometry (reference value: 91%); assay type: functional; conditions: PC-3, 48 h, read-out: Activity

Structure (SMILES): O=S(=O)(Nc1nnc(-c2ccc3ccccc3c2)o1)c1ccc2ccccc2c1
- IC50 [1]: 3.2 µM
- IC50 [2]: 47.8 µM

Structure (SMILES): O=c1[nH]cc(F)c(=O)[nH]1 [FLUOROURACIL]
- IC50 [1]: 0.03 µM
- IC50 [2]: 0.03 µM

Structure (SMILES): O=C(Nc1nnc(-c2ccccc2)o1)c1ccc2ccccc2c1
- IC50 [1]: 32.3 µM
- IC50 [2]: 26 µM

Structure (SMILES): O=S(=O)(Nc1nnc(-c2ccc(C(F)(F)F)cc2)o1)c1ccccc1
- IC50 [1]: 2.5 µM
- IC50 [2]: 8.34 µM

Structure (SMILES): O=C(Nc1nnc(-c2ccccc2)o1)c1ccccc1
- IC50 [1]: 1.33 µM
- IC50 [2]: 0.22 µM
- Activity [3]: 12.1%
- Activity [4]: 50.8%
- Activity [5]: 9%
- Activity [6]: 21.2%
- Activity [7]: 13.2%
- Activity [8]: 15.8%
- Activity [9]: 21.3%
- viability at 0.2 µM [10]: 49.7%

Structure (SMILES): O=C(Nc1nnc(-c2ccc3ccccc3c2)o1)c1ccc(C(F)(F)F)cc1
- IC50 [1]: 6.55 µM
- IC50 [2]: 11.1 µM

Structure (SMILES): O=S(=O)(Nc1nnc(-c2ccc(C(F)(F)F)cc2)o1)c1ccc2ccccc2c1
- IC50 [1]: 3.9 µM
- IC50 [2]: 22.2 µM
